CHRM5 agonist: human M5 muscarinic receptor agonists, primary screen, CHO-K1 cells, Fluo-8 calcium fluorescence | Muscarinic acetylcholine receptor M5 (Homo sapiens), P08912 | CHO-K1 hM5 cells; 0% DMSO wells, 100% maximal acetylcholine response | activation, % at 3 µM | 360,000 compounds, 0.19% hits | AID 624037, 2012;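 active means activation above the run's mean over test compounds plus 3 SD, cut at about 23% in these data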;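 further: signal is peak over basal fluorescence ratio across the kinetic read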
CHRM1 agonist: human M1 muscarinic receptor agonists, primary screen, Fluo-8 calcium fluorescence, CHO-K1 cells, HTS | Muscarinic acetylcholine receptor M1 (Homo sapiens), P11229 | CHO-K1 hM1, agonist mode; 0% DMSO, 100% acetylcholine EC100 | activation, % at 3 µM | 360,000 compounds, 0.33% hits | AID 588814, 2011;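 active means activation above the run's mean compound activation plus 3 SD, cut at about 16% in these data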;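 further: peak over basal fluorescence ratio within a 140 s kinetic read after compound addition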
Target sequence (P11229 whole entry, looked up): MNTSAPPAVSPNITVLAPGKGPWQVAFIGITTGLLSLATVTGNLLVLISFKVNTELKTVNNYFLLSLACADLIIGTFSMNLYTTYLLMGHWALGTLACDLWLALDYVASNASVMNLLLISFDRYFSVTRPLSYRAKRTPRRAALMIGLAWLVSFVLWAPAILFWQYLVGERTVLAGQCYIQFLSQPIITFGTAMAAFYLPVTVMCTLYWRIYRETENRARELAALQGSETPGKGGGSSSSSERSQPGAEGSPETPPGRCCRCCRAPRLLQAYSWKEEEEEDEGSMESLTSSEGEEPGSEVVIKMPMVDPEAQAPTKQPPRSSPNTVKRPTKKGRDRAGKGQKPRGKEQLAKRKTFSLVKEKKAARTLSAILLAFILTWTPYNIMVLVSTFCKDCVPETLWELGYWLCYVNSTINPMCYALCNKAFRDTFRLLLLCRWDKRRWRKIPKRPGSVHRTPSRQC
CHRM5 antagonist: human M5 muscarinic receptor antagonists, primary screen, CHO cells, Fluo-8 calcium fluorescence; inhibition, % at 3 µM; Muscarinic acetylcholine receptor M5 (Homo sapiens), P08912; CHO-hM5 cells, ACh EC80; 360,000 compounds, 0.59% hits; AID 624040, 2012;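 active means inhibition above a per-plate cutoff, the mean of that plate's test compounds plus 3 SD, cut at about 27% in these data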;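 further: 0% = acetylcholine EC80 with DMSO and 100% = DMSO without agonist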
CHRM1 PAM: human M1 muscarinic receptor positive allosteric modulators, primary screen, CHO-K1 cells, Fluo-8 calcium fluorescence, 1536-well. Muscarinic acetylcholine receptor M1 (Homo sapiens), P11229. CHO-K1 hM1, ACh EC20; 0% = ACh EC20, 100% = maximal ACh. activation, % at 3 µM. 360,000 compounds, 0.088% hits; in the data active means activation above about 19%, passing the limit was not always enough
CHRM5 PAM: human M5 muscarinic receptor positive allosteric modulators, primary screen, CHO-K1 cells, Fluo-8 calcium fluorescence | Muscarinic acetylcholine receptor M5 (Homo sapiens), P08912 | CHO-K1 hM5, ACh EC20 PAM; 0% = ACh EC20, 100% = ACh EC100 | activation, % at 3 µM | 360,000 compounds, 0.3% hits | AID 624038, 2012;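 active means activation above the run cutoff, the mean activation of all test compounds plus 3 SD, cut at about 18% in these data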
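Replicates: One well per compound, no replicates | System: Human M5 receptor in CHO-K1 cells | Benchmarks: Low control EC20 acetylcholine (0%), high control EC100 acetylcholine (100%) | Probe or stimulus: Acetylcholine, EC20 level | Times: Fluo-8 loading 80 min at 37 °C plus 30 min room temperature | Signal: Intracellular calcium via Fluo-8 fluorescence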
M1 antag: human M1 muscarinic receptor antagonists, primary screen, CHO-K1 cells, Fluo-8 calcium fluorescence, 1536-well. CHO-K1 hM1, ACh EC80 antagonist. inhibition, % at 3 µM. 360,000 compounds, 1.3% hits;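 active means percent inhibition above its own plate's cutoff, namely the mean of that plate's compound wells plus 3 SD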;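 further: peak over basal fluorescence ratio during 140 s after agonist addition; 0% = ACh EC80 plus DMSO and 100% = DMSO alone without agonist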
An asterisk follows results filed as active. Only some compounds are listed: those with a hit (about 2.2% of all), similar ones and a draw of the others.

How did CCCCN1Cc2ccccc2Oc2cc(Br)ccc2S1(=O)=O do in these assays?
CHRM5 agonist: 16.3; CHRM1 agonist: 30.7*; CHRM5 antagonist: 1.2; CHRM1 PAM: 25.7*; CHRM5 PAM: 8.6; M1 antag: -15.8

What do the screens show for `Cc1c(NC(=O)CN2CCC(C(N)=O)CC2)cccc1[N+](=O)[O-]`?
CHRM5 agonist: 2.8; CHRM1 agonist: -1.6; CHRM5 antagonist: -2.6; CHRM1 PAM: 7.4; CHRM5 PAM: 21.2*; M1 antag: -4.1

What do the screens show for `CCc1nc2ccc(C(=O)N(CC)CCN(C)C)cn2c1N(C)CCCc1ccccc1`?
CHRM5 agonist: -2.2; CHRM1 agonist: -8.1; CHRM5 antagonist: 3.7; CHRM1 PAM: -33.6; CHRM5 PAM: -10.7; M1 antag: 51.5*

What do the screens show for `NNC(=O)c1nnn(-c2nonc2N)c1-c1cccs1`?
CHRM5 agonist: 4.1; CHRM1 agonist: 2.5; CHRM5 antagonist: 3.5; CHRM1 PAM: 21.6*; CHRM5 PAM: 11.5; M1 antag: -28.6

How did CCOc1ccc(-c2cc(C(=O)N3CCN(c4ccccn4)CC3)c3ccccc3n2)cc1 do in these assays?
CHRM5 agonist: 1.2; CHRM1 agonist: -3.7; CHRM5 antagonist: -0.8; CHRM1 PAM: -8.8; CHRM5 PAM: 0.6; M1 antag: 9.9

How did CCC(C(=O)NC(C)(C)C)N(Cc1ccc(OC)cc1)C(=O)c1snc(C(N)=O)c1N (stereo unspecified) do in these assays?
CHRM5 agonist: -0.4; CHRM1 agonist: -5.1; CHRM5 antagonist: -2.7; CHRM1 PAM: 4.0; CHRM5 PAM: -3.7; M1 antag: -11.9

How did CCCCCC(=O)Nc1cc(S(=O)(=O)N2CCCCC2)ccc1N1CCOCC1 do in these assays?
CHRM5 agonist: -3.9; CHRM1 agonist: -4.6; CHRM5 antagonist: 8.0; CHRM1 PAM: 13.4; CHRM5 PAM: 5.1; M1 antag: -22.1

How did CCN1CCN(c2ccc(S(=O)(=O)N3CCOCC3)cc2NC(=O)c2ccccc2OC(F)F)CC1 do in these assays?
CHRM5 agonist: -0.3; CHRM1 agonist: 20.2*; CHRM5 antagonist: -2.0; CHRM1 PAM: 3.5; CHRM5 PAM: 8.7; M1 antag: -5.0

How did CCOC(=O)/C(=C\C=C1/Sc2cc(OCC)c(OCC)cc2N1CC)C(C)=O do in these assays?
CHRM5 agonist: 23.9*; CHRM1 agonist: 44.2*; CHRM5 antagonist: 12.9; CHRM1 PAM: -14.7; CHRM5 PAM: -11.8; M1 antag: 24.4

What do the screens show for `Cc1cc(C)nc(/N=C(\N)Nc2ccc(S(N)(=O)=O)cc2)n1`?
CHRM5 agonist: -1.4; CHRM1 agonist: -13.1; CHRM5 antagonist: -3.1; CHRM1 PAM: 10.4; CHRM5 PAM: 0.8; M1 antag: -4.8

What do the screens show for `CC1CCN(CCCCOc2ccc([N+](=O)[O-])cc2)CC1`?
CHRM5 agonist: -6.4; CHRM1 agonist: -10.9; CHRM5 antagonist: 2.2; CHRM1 PAM: -21.6; CHRM5 PAM: 0.1; M1 antag: 23.0

What do the screens show for `CCOC(=O)c1nnc(-c2ccccc2)nc1N1CC(C)OC(C)C1` (stereo unspecified)?
CHRM5 agonist: -3.3; CHRM1 agonist: -6.3; CHRM5 antagonist: -11.0; CHRM1 PAM: 5.0; CHRM5 PAM: 5.9; M1 antag: -5.7

How did CCN(CC)S(=O)(=O)c1ccc(N=Cc2c(C)c(C#N)c(=O)n(C)c2O)cc1 do in these assays?
CHRM5 agonist: 0.0; CHRM1 agonist: -4.2; CHRM5 antagonist: 1.0; CHRM1 PAM: 3.9; CHRM5 PAM: -2.7; M1 antag: -7.9

Results for CCCC(C)C(=O)Nc1ccc(S(=O)(=O)N2CCCC2)cc1 (stereo unspecified) ?
CHRM5 agonist: -0.8; CHRM1 agonist: -6.5; CHRM5 antagonist: 10.3; CHRM1 PAM: 4.9; CHRM5 PAM: 2.2; M1 antag: -6.9

What do the screens show for `O=C1CC2(CCCCC2)Oc2ccc(Cl)cc21`?
CHRM5 agonist: 2.6; CHRM1 agonist: 3.0; CHRM5 antagonist: -4.6; CHRM1 PAM: 9.0; CHRM5 PAM: -5.2; M1 antag: -5.8

What do the screens show for `COc1ccccc1CNS(=O)(=O)c1c(C(=O)N2CCCCC2)c(C)n(C)c1C`?
CHRM5 agonist: -0.7; CHRM1 agonist: -1.9; CHRM5 antagonist: 15.3; CHRM1 PAM: 15.2; CHRM5 PAM: 1.1; M1 antag: -13.4

How did Cc1cccc(N2CCN(Cc3cc(=O)n4ccsc4n3)CC2)c1C do in these assays?
CHRM5 agonist: -1.0; CHRM1 agonist: -2.4; CHRM5 antagonist: -2.9; CHRM1 PAM: 8.9; CHRM5 PAM: 4.0; M1 antag: -5.3

How did O=C(CNC(=O)c1ccccc1)NCCc1ccc(O)c(O)c1 do in these assays?
CHRM5 agonist: -3.9; CHRM1 agonist: -3.8; CHRM5 antagonist: 0.8; CHRM1 PAM: 31.0*; CHRM5 PAM: 0.1; M1 antag: -2.9

Results for COc1ccc(CC(=O)NC(=S)Nc2ccc(S(=O)(=O)NC(C)(C)C)cc2)cc1 ?
CHRM5 agonist: 21.4; CHRM1 agonist: 23.6*; CHRM5 antagonist: 4.8; CHRM1 PAM: 8.5; CHRM5 PAM: 4.5; M1 antag: -14.7

How did Cc1ccc2c(c1)C(=O)C(=O)N2Cc1ccc(C(F)(F)F)cc1 do in these assays?
CHRM5 agonist: 43.8*; CHRM1 agonist: 22.9*; CHRM5 antagonist: -1.0; CHRM1 PAM: 3.6; CHRM5 PAM: 7.4; M1 antag: 7.7

What do the screens show for `O=c1c2ccccc2[nH]c(=S)n1CCN1CCN(Cc2ccccc2)CC1`?
CHRM5 agonist: -7.1; CHRM1 agonist: -5.0; CHRM5 antagonist: 6.4; CHRM1 PAM: -4.9; CHRM5 PAM: -0.3; M1 antag: 7.6

How did Cc1cccc(N2CCN(CC(=O)Nc3ccc(S(=O)(=O)N4CCOCC4)cc3)CC2)c1C do in these assays?
CHRM5 agonist: 3.2; CHRM1 agonist: 1.7; CHRM5 antagonist: 33.8*; CHRM1 PAM: -5.7; CHRM5 PAM: -11.9; M1 antag: 17.3

Results for N#C/C(=C\c1coc2ccccc2c1=O)C(N)=S ?
CHRM5 agonist: -0.2; CHRM1 agonist: -2.4; CHRM5 antagonist: 7.4; CHRM1 PAM: 8.7; CHRM5 PAM: 4.6; M1 antag: -5.0

What do the screens show for `COc1ccc(NC(=O)Cc2ccccc2)cn1`?
CHRM5 agonist: -2.1; CHRM1 agonist: -3.9; CHRM5 antagonist: 1.3; CHRM1 PAM: 9.9; CHRM5 PAM: 4.3; M1 antag: -12.4

Results for Cc1ccc(C)c(N/C(N)=N/c2nc(C)cc(C)n2)c1 ?
CHRM5 agonist: 30.0*; CHRM1 agonist: 9.5; CHRM5 antagonist: 20.8; CHRM1 PAM: -21.2; CHRM5 PAM: -16.4; M1 antag: 15.3

Screens deposited in PubChem by The Scripps Research Institute Molecular Screening Center.
